According to ChEMBL document CHEMBL1765009, “Novel hydrazine molecules as tools to understand the flexibility of vascular adhesion protein-1 ligand-binding site: toward more selective inhibitors” (J Med Chem, 2011):

What was measured:
[1] = target: T1, Amine oxidase [copper-containing] 3 (Homo sapiens, UniProt Q16853); assay: Inhibition of human recombinant VAP-1 expressed in CHO cells after 30 mins by coupled colorimetric method; assay type: cell-based
T1 sequence (Q16853 whole entry): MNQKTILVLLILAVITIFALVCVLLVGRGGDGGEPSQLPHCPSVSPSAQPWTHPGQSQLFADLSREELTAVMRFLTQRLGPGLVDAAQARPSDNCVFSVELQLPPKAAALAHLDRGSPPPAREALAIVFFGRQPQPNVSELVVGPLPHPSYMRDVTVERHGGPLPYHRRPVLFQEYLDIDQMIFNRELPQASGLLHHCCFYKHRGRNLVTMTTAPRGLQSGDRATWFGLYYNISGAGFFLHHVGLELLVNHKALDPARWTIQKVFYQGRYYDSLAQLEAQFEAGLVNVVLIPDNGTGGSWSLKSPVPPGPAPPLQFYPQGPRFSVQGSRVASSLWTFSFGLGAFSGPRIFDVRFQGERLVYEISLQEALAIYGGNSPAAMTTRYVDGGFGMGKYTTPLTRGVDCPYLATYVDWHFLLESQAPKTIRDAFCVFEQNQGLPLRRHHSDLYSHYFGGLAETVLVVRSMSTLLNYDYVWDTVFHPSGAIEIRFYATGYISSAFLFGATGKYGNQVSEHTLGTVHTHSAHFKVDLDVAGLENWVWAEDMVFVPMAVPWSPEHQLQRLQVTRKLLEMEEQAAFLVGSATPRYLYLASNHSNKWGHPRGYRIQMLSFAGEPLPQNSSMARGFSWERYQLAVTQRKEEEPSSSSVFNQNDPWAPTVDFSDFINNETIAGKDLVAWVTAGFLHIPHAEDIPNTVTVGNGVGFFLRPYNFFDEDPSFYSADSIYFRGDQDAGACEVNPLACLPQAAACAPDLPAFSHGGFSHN
Procedure, shortened: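 Enzyme source: clarified lysate of CHO cells stably transfected with full-length human VAP-1 cDNA. The lysate was made in 150 mM NaCl, 10 mM Tris pH 7.2, 1.5 mM MgCl2 and 1% NP40 at 4 °C overnight. Reaction started with 1 mM benzylamine, 1 h at 37 °C, A490 read. IC50 given as mean ± SEM of 2–4 experiments.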

Monoamine oxidase = target: T2, Monoamine oxidase (Rattus norvegicus, UniProt P19643+P21396); assay: Inhibition of rat liver MAO-A/MAO-B after 30 mins by coupled colorimetric method
T2 sequence (P19643 whole entry): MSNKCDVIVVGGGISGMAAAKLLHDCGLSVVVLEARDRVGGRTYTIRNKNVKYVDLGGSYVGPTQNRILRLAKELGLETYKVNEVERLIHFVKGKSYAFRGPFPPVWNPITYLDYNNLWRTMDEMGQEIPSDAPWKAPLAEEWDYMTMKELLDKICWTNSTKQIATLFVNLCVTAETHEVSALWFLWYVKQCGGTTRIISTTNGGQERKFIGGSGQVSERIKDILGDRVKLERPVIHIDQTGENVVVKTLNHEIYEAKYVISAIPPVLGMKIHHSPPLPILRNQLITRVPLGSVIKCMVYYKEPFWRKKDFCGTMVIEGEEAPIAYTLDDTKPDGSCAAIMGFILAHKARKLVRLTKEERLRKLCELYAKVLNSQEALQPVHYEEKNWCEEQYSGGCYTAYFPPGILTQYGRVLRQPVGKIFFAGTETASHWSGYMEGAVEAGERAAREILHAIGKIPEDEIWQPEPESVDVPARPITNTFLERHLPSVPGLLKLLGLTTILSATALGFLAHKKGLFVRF
T2 sequence (P21396 whole entry): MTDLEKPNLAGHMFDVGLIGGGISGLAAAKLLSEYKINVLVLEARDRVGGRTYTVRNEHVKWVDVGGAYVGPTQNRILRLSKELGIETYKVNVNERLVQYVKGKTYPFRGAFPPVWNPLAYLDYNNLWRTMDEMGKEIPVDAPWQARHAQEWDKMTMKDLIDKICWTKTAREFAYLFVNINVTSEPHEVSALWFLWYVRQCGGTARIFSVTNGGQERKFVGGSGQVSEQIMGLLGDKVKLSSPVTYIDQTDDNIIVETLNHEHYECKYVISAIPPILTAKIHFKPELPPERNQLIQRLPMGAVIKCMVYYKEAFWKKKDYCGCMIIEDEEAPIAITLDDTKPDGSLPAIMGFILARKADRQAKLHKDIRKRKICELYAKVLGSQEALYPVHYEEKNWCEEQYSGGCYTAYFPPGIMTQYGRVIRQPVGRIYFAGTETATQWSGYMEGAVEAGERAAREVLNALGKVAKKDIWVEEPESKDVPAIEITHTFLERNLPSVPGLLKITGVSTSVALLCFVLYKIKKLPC
Procedure, shortened: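 Enzyme source: mitochondrial fraction from rat liver (MAO A plus MAO B), homogenized in 0.1 M phosphate pH 7.4 and isolated by differential centrifugation. Coupled HRP/4-aminoantipyrine colorimetric assay with 1 mM vanillic acid as chromogen. Inhibitor (1 nM–50 µM) was preincubated 30 min at 37 °C, then tyramine added (0.5 mM final), 1 h at 37 °C, A490 read. IC50 given as mean ± SEM of 2–4 experiments.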

[2] = Selectivity ratio, ratio of IC50 for rat liver MAO-A/MAO-B to IC50 for human recombinant VAP-1

SMILES	IC50 [1] [µM]	IC50 (Monoamine oxidase) [µM]	Ratio IC50 [2]
CN(N)[C@@H](c1ccccc1)[C@@H](O)c1ccccc1	1.18	85	72
CN(N)[C@H](c1ccccc1)[C@@H](O)c1ccccc1	0.33	105	320
NN[C@@H](c1ccccc1)[C@H](O)c1ccccc1 (relative stereo)	50	34	0.7
CN(N)[C@H](c1ccccc1)[C@H](O)c1ccccc1	1.06	99	90
CN(N)[C@@H](c1ccccc1)[C@H](O)c1ccccc1	0.28	70	250

Other lines, results leading:

IC50 [1] [µM]	IC50 (Monoamine oxidase) [µM]	Ratio IC50 [2]	SMILES
0.04	9.9	250	NNC[C@H](O)c1ccccc1
0.15	9.8	65	NNC[C@@H](O)c1ccccc1
1.2	11	9	CCCC(NN)C(O)c1ccccc1 (mixture of isomers)
